According to ChEMBL document CHEMBL1127645, “Synthesis, structure-activity relationships, and pharmacological evaluation of a series of fluorinated 3-benzyl-5-indolecarboxamides: identification of 4-[[5-[((2R)-2-methyl-4,4,4-trifluorobutyl)carbamoyl]-1-methyl indol- 3-yl]methyl]-3-methoxy-N-[(2-methylphenyl)sulfonyl]benzamide, a potent, …” (J Med Chem, 1994):

Experiments:
[1] = molecular target: T1, Cysteinyl leukotriene receptor 1 (Cavia porcellus, UniProt Q2NNR5); assay: Inhibition constant for displacement of [3H]LTD4 on guinea pig lung parenchymal membranes; assay type: tissue-based, Lung parenchyma
T1 sequence (Q2NNR5 whole entry): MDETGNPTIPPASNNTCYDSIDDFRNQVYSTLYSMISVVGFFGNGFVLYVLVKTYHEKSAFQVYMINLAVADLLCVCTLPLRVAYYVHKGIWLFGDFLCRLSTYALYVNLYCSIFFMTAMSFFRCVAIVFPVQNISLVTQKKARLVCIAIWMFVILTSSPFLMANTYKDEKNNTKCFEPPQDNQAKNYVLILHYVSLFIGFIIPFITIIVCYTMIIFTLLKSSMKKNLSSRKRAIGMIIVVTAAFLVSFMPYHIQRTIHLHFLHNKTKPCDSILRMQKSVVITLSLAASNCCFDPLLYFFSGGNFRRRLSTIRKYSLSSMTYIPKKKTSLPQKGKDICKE
Outline: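 Guinea pig lung parenchymal membranes; competitive displacement of [3H]LTD4. Ki taken as mean of two experiments, each run in duplicate on separate membrane batches.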

[2] = Compound was evaluated for the clearance in rat; assay type: ADME, organism-based; settings: in vivo
[3] = Bioavailability in guinea pig; assay type: ADME, organism-based, Cavia porcellus; settings: in vivo
[4] = Clearance in guinea pig; assay type: ADME, organism-based, Cavia porcellus; settings: in vivo
[5] = Partition coefficient (logP); settings: octanol/water
[6] = molecular target: T2, Cysteinyl leukotriene receptor 1 (Cavia porcellus) (UniProt Q2NNR5); assay: Effective dose for the inhibition of percent protection from LTD4-induced dyspnea in a conscious guinea pig administered through oral route; assay type: functional
T2 sequence (whole entry): T1 sequence (Q2NNR5 whole entry)
Outline: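 Conscious guinea pig dyspnea model with LTD4 challenge; percent protection from dyspnea plotted against dose (oral or intravenous). ED50 obtained by regression using at least three doses from the linear portion of the dose-response curve; SEM for percent protection was generally ≤25% at each dose.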

Cavia porcellus [7] = assay: (§1) ED50 (p.o.) / ED50 (i.v.) ratio of the compound; assay type: functional
Outline: (§2)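 Ratio of oral ED50 to intravenous ED50 from the conscious guinea pig LTD4-induced dyspnea model, used as an index of oral bioavailability.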

[8] = molecular target: T2, Cysteinyl leukotriene receptor 1 (Cavia porcellus); assay: Binding constant in guinea pig tracheal spirals with LTE4; assay type: tissue-based; settings: Trachea
Outline: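 Guinea pig tracheal spirals contracted with LTE4 as agonist. Antagonist KB derived from concentration-response curves and reported as -log(KB) (pKB); n = number of concentration-response curves.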

[9] = Compound was evaluated for the oral bioavailability in rat; assay type: ADME, organism-based; settings: in vivo, read-out: Bioavailabiility
[10] = tested on: Cysteinyl leukotriene receptor (Cavia porcellus); assay: Inhibition of percent protection from LTD4-induced dyspnea in a conscious guinea pig administered intravenously
Cavia porcellus [11] = assay: Percent inhibition of protection from LTD4-induced dyspnea in a conscious guinea pig administered through oral route at a dose of 3 umol/kg; assay type: functional
[12] = Compound was evaluated for the clearance in dog; assay type: ADME, organism-based, Canis lupus familiaris; settings: in vivo
[13] = Compound was evaluated for the oral bioavailability in dog; assay type: ADME, organism-based, Canis lupus familiaris; settings: in vivo, read-out: Bioavailabiility
[14] = Compound was evaluated for clearance in rat; assay type: ADME, organism-based; settings: in vivo
[15] = molecular target: Alpha-2 adrenergic receptor (Mus musculus) (UniProt P30545+Q01338+Q01337); assay: Compound was evaluated for the selectivity of alpha 2 adrenergic receptors isolated from mouse vas deferens by displacing clonidine; assay type: functional, tissue-based
Outline: (§3)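 Isolated-tissue functional selectivity screen, run at a single standard concentration of 10 μM, recording any change in the response to the receptor agonist.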

[16] = molecular target: Beta-1 adrenergic receptor (Cavia porcellus) (UniProt B0FL73); assay: Compound was evaluated for the selectivity of Beta 1 adrenergic receptors isolated from guinea pig right atrium by displacing isoproterenol; assay type: functional, tissue-based; settings: Cardiac atrium; outline: as §3
[17] = molecular target: Histamine H1 receptor (Cavia porcellus) (UniProt P31389); assay: Compound was evaluated for the selectivity of Histaminergic 1 receptor isolated from guinea pig ileum by displacing histamine; assay type: tissue-based; outline: as §3
[18] = molecular target: Muscarinic acetylcholine receptor (Homo sapiens) (UniProt P20309+P08173+P11229+P08172+P08912); assay: Compound was evaluated for the selectivity of Muscarinic receptors isolated from guinea pig ileum by displacing acetylcholine; assay type: tissue-based; settings: Cavia porcellus, target entry is the homologue from another species; outline: as §3
[19] = molecular target: Prostaglandin E2 receptor EP2 subtype (Homo sapiens) (UniProt P43116); assay: Compound was evaluated for the selectivity of Prostaglandin 2 receptors isolated from guinea pig ileum by displacing PGE-2; assay type: tissue-based; settings: Cavia porcellus; Trachea; in the assay text read “guinea pig trachea” for “guinea pig ileum”; target entry is the homologue from another species; outline: as §3
[20] = molecular target: T3, Thromboxane A2 receptor (Rattus norvegicus) (UniProt P34978); assay: Compound was evaluated for the selectivity of Thromboxane 1 receptors isolated from rat aorta by displacing U-46,619; assay type: functional, tissue-based; outline: as §3
T3 sequence (whole entry): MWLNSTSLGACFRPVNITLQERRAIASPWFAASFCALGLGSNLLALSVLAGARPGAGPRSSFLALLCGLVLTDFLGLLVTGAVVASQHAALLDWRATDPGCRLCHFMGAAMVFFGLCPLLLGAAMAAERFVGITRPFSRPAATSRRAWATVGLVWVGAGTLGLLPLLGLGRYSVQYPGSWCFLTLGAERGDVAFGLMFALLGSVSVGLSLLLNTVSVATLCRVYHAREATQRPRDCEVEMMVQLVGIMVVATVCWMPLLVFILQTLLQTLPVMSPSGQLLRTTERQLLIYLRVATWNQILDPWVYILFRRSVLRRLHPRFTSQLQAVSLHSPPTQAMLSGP

[21] = as §1; assay type: functional; outline: as §2
[22] = molecular target: T4, Prostaglandin E2 receptor EP1 subtype (Homo sapiens) (UniProt P34995); assay: Compound was evaluated for the selectivity of Prostaglandin 1 receptors isolated from guinea pig ileum by displacing PGE-2; settings: Cavia porcellus, target entry is the homologue from another species
T4 sequence (whole entry): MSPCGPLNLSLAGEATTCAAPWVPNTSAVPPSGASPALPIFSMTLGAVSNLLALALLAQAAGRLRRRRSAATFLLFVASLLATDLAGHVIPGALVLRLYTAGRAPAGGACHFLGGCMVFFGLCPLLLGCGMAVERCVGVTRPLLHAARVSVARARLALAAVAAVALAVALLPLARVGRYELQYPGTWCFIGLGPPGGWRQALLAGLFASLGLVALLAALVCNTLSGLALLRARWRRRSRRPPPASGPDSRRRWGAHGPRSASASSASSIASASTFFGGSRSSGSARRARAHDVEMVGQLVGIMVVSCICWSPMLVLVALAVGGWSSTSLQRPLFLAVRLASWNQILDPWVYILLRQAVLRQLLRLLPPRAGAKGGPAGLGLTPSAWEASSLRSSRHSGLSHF

Rattus norvegicus = species: Rattus norvegicus; assay: Compound was evaluated for the pharmacokinetic characters in Rat; assay type: ADME, organism-based; settings: in vivo

Sequence of Prostaglandin E2 receptor EP2 subtype (Homo sapiens) (P43116 whole entry): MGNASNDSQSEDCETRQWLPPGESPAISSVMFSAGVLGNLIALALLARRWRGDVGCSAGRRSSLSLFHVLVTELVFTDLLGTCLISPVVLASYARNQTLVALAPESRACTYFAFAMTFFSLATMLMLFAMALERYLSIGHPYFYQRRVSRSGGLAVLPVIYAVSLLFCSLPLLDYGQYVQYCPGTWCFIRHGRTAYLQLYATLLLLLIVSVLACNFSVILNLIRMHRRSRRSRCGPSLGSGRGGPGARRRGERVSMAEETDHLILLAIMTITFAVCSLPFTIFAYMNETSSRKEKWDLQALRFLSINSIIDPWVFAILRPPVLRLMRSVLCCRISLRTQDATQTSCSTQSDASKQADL
Sequence of Histamine H1 receptor (Cavia porcellus) (P31389 whole entry): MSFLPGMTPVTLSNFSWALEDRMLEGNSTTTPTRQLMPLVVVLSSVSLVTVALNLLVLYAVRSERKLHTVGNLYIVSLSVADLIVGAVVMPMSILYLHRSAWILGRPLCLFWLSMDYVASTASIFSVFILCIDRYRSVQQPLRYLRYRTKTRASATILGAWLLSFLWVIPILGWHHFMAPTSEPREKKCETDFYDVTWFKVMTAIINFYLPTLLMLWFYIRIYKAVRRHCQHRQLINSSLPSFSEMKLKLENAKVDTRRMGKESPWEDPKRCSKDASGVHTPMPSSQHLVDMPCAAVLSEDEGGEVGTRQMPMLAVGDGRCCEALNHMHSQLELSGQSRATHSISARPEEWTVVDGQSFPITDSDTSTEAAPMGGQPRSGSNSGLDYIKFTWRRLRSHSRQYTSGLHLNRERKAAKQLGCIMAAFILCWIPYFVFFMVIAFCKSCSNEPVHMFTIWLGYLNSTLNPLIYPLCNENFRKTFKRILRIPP
Sequence of Beta-1 adrenergic receptor (Cavia porcellus) (B0FL73 1-467): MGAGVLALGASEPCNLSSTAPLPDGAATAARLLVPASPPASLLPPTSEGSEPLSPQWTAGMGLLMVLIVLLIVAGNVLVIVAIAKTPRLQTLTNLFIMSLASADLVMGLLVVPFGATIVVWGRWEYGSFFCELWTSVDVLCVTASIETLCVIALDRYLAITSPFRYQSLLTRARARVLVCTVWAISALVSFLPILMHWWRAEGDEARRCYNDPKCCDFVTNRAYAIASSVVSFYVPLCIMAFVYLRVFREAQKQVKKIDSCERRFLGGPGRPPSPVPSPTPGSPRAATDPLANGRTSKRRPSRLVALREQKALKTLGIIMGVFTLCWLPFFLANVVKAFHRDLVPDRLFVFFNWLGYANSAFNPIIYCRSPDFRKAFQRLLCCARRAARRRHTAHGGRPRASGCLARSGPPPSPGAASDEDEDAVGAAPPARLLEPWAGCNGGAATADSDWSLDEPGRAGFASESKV

| Structure (SMILES) | Ki [1] [nM] | ED50 [6] [µmol/kg] | pKB [8] | ED50 [10] [µmol/kg] | also measured |
| --- | --- | --- | --- | --- | --- |
| COc1cc(C(=O)NS(=O)(=O)c2ccccc2C)ccc1Cc1cn(C)c2ccc(C(=O)NCC3(CC(F)(F)F)CC3)cc12 | 4.6 |  |  |  |  |
| CCC(CNC(=O)c1ccc2c(c1)c(Cc1ccc(C(=O)NS(=O)(=O)c3ccccc3C)cc1OC)cn2C)CC(F)(F)F (stereo unspecified) | 5.3 | 2.64 | 9.6 | 0.047 | logP [5]: 6.45; Ratio (Cavia porcellus [7]): 56 |
| CCCn1cc(Cc2ccc(C(=O)NS(=O)(=O)c3ccccc3C)cc2OC)c2cc(C(=O)NCC(C)CC(F)(F)F)ccc21 (stereo unspecified) | 1.7 |  |  |  |  |
| C=C(CNC(=O)c1ccc2c(c1)c(Cc1ccc(C(=O)NS(=O)(=O)c3ccccc3C)cc1OC)cn2C)CC(F)(F)F | 3.8 |  |  |  |  |
| CCC(CC)CNC(=O)c1ccc2c(c1)c(Cc1ccc(C(=O)O)cc1OC)cn2C |  |  |  |  | logP [5]: 5.42 |
| COc1cc(C(=O)NS(=O)(=O)c2ccccc2Cl)ccc1Cn1ccc2ccc(C(=O)NCC(C)CC(F)(F)F)cc21 (stereo unspecified) | 4.2 |  | 8.9 |  |  |
| COc1cc(C(=O)NS(=O)(=O)c2ccccc2C)ccc1Cc1cn(C)c2ccc(NC(=O)OC3CCCC3)cc12 |  | 0.54 | 9.67 |  |  |

Further lines, with some results ahead:

| Ki [1] [nM] | ED50 [6] [µmol/kg] | pKB [8] | ED50 [10] [µmol/kg] | Structure (SMILES) | also measured |
| --- | --- | --- | --- | --- | --- |
| 7.7 |  |  |  | COc1cc(C(=O)NS(=O)(=O)c2ccccc2C)ccc1Cn1ccc2ccc(C(=O)NCC(C)CC(F)(F)F)cc21 (stereo unspecified) |  |
| 0.57 | 1.44 | 9.93 | 0.036 | COc1cc(C(=O)NS(=O)(=O)c2ccccc2C)ccc1Cc1cn(C)c2ccc(C(=O)NCC(C)CC(F)(F)F)cc12 (stereo unspecified) | clearance [2]: 1.83 mL/min/kg; bioavailability [3]: 12%; clearance [4]: 12.3 mL/min/kg; logP [5]: 6.18; Ratio (Cavia porcellus [7]): 40; bioavailability [9]: 33% |
| 5 |  | 8.8 |  | CCCCC(CNC(=O)c1ccc2c(c1)c(Cc1ccc(C(=O)NS(=O)(=O)c3ccccc3C)cc1OC)cn2C)C(F)(F)F (stereo unspecified) |  |
| 1.2 |  | 9.3 |  | COc1cc(C(=O)NS(=O)(=O)c2ccccc2C)ccc1Cc1cn(C)c2ccc(C(=O)NCCC(C(F)(F)F)C(F)(F)F)cc12 | inhibition in vivo at 3 µmol/kg (Cavia porcellus [11]): 19% |
| 0.42 | 1.14 | 10.1 | 0.022 | COc1cc(C(=O)NS(=O)(=O)c2ccccc2C)ccc1Cc1cn(C)c2ccc(C(=O)NC[C@H](C)CC(F)(F)F)cc12 | clearance [12]: 5.17 mL/min/kg; bioavailability [3]: 15%; bioavailability [13]: 38%; clearance [4]: 14.2 mL/min/kg; clearance [14]: 1.17 mL/min/kg; pKB [15]: < 5; pKB [16]: < 5; pKB [17]: < 5; pKB [18]: < 5; pKB [19]: < 5; pKB [20]: < 5; Ratio [21]: 52; bioavailability [9]: 33%; pKB [22]: 5.23 |
| 2.2 |  | 8.9 |  | COc1cc(C(=O)NS(=O)(=O)c2ccccc2C)ccc1Cc1cn(C)c2ccc(C(=O)NCC(C)(C)CC(F)(F)F)cc12 |  |
| 1.45 | 3.73 | 9.28 | 0.047 | COc1cc(C(=O)NS(=O)(=O)c2ccccc2C)ccc1Cc1cn(C)c2ccc(C(=O)NC[C@@H](C)CC(F)(F)F)cc12 | clearance [14]: 1.67 mL/min/kg; Ratio (Cavia porcellus [7]): 79; Pharmacokinetic (Rattus norvegicus): 23% |
| 4.7 | 14.7 | 8 | 1.09 | CCC(CC)CNC(=O)c1ccc2c(c1)c(Cc1ccc(C(=O)NS(=O)(=O)c3ccccc3C)cc1OC)cn2C |  |
